Experimental findings from ChEMBL document CHEMBL3286272, “Synthesis, biological, and biophysical studies of DAG-indololactones designed as selective activators of RasGRP” (Bioorg Med Chem, 2014) are described below.

The source made the active and inactive calls. The rule behind the calls is not given here.

The target in test [1] is T1, Ras guanyl-releasing protein 3 (Homo sapiens, UniProt Q8IV61).
T1 sequence (Q8IV61 whole entry): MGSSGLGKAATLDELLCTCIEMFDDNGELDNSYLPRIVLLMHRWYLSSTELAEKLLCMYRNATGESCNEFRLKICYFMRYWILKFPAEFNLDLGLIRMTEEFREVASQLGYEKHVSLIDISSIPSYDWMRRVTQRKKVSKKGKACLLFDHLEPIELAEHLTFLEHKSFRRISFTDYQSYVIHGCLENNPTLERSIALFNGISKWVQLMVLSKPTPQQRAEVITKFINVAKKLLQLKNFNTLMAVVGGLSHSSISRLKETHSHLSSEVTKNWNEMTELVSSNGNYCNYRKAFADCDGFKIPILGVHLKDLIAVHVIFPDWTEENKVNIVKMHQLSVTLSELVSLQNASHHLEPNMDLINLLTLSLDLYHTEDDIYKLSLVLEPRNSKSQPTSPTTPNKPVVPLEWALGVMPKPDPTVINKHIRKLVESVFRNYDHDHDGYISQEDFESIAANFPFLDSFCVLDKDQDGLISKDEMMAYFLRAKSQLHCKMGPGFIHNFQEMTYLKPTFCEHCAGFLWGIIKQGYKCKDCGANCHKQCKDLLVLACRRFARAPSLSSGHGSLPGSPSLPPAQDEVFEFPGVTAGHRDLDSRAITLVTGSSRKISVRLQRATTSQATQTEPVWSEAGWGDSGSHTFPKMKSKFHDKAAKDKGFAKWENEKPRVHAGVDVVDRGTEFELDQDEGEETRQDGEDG
The test is described as follows: Displacement of [3H]PDBu from recombinant human GFP-tagged RasGRP3 expressed in Escherichia coli BL21 after 5 mins by scintillation counting analysis in presence of phosphatidylserine. A digest of the protocol: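 Competition for [3H]PDBu binding to RasGRP3 with 100 μg/ml phosphatidylserine present, run at 18°C to optimize stability. Values are mean ± SEM of triplicate independent experiments.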
Background: Displacement assays read how much labelled ligand stays bound in the presence of the test substance.

Test [2] concerns the target Protein kinase C alpha type (Homo sapiens, UniProt P17252). In words: Binding affinity to recombinant human GFP-tagged PKC-alpha expressed in CHOK1 cells assessed as induction of protein translocation from plasma membrane to internal membrane at 10000 nM after 5 to 15 mins by confocal microscopic analysis. The test is classed as cell-based. The conditions noted are these: CHO-K1. A digest of the protocol:
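CHO-K1 cells were transiently transfected with human GFP-PKCα and imaged live by confocal microscopy 24 h later (488 nm excitation, 500–530 nm emission) every 30 s for 30 min after 10 μM ligand. Membrane/cytoplasm intensity ratio from 4 μm2 regions was normalized to time 0. n = 3–6.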

Test [3] has as its target Protein kinase C delta type (Homo sapiens) (UniProt Q05655). In words: Activation of PKC-delta in HEK293 cells assessed as protein phosphorylation at S299 at 0.1 to 30 uM after 30 mins by Western blot analysis. The class given is cell-based. (A western blot detects proteins with antibodies after separation by electrophoresis.)
For test [4], the target named is T2, Protein kinase C epsilon type (Homo sapiens) (UniProt Q02156).
T2 sequence (whole entry): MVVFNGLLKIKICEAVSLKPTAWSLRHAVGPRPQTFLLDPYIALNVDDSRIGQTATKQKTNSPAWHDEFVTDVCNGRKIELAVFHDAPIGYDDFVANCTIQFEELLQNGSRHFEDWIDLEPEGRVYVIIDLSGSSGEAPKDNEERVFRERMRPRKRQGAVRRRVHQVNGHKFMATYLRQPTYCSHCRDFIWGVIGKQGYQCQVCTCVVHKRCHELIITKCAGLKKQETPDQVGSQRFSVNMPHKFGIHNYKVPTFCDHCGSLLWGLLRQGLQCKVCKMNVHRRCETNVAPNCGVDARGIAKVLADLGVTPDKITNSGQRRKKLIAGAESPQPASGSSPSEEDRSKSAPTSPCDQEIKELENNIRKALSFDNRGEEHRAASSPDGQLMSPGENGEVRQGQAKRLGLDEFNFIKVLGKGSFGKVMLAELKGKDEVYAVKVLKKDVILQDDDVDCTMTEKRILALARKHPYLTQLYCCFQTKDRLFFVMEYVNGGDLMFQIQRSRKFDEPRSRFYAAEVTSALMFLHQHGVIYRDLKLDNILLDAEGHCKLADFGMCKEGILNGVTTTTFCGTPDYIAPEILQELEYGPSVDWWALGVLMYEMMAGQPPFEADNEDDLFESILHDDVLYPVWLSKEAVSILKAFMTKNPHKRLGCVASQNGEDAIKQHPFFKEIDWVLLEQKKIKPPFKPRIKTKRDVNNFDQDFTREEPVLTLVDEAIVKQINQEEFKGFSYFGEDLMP
The test is described as follows: Binding affinity to recombinant human YFP-tagged PKC-epsilon expressed in human LNCAP cells assessed as induction of protein translocation from plasma membrane to internal membrane at 10000 nM after 2 to 10 mins by confocal microscopic analysis. The class given is cell-based. A digest of the protocol: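 LNCaP cells were transiently transfected with human YFP-PKCε and imaged live by confocal microscopy 24 h later every 30 s for 30 min after 10 μM ligand. Membrane/cytoplasm intensity ratio from 4 μm2 regions was normalized to time 0. n = 3–6.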

In test [5] the target is Protein kinase C delta type (Homo sapiens) (UniProt Q05655). The test is described as follows: Activation of PKC-delta in HEK293 cells overexpressing RasGRP3 assessed as protein phosphorylation at S299 at 0.1 to 30 uM after 30 mins by Western blot analysis. The class given is cell-based.
Test [6] concerns the target T3, Ras guanyl-releasing protein 3 (Homo sapiens) (UniProt Q8IV61).
T3 sequence (whole entry): T1 sequence (Q8IV61 whole entry)
The test is described as follows: Activation of RasGRP3 (unknown origin) overexpressed in HEK293 cells assessed as protein phosphorylation at T133 at 0.1 to 30 uM after 30 mins by Western blot analysis. The test is classed as cell-based.

In test [7] the target is Protein kinase C delta type (Homo sapiens) (UniProt Q05655). In words: Activation of PKC-delta in human Ramos cells assessed as protein phosphorylation at S299 at 10000 nM after 30 mins by Western blot analysis. The class given is cell-based. A digest of the protocol:
(§1)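 Ramos cells in RPMI-1640 with 10% FBS and 1% L-glutamine, plated at 300,000 cells/ml, were exposed after 24 h to 0.01, 0.1, 1 and 10 μM compound for 30 min. Lysates were made in PBS with 0.5% Triton X-100 and sonicated. 7.5 μg protein was run on 10% Tris-glycine gels, blotted to nitrocellulose, probed overnight with phospho-specific primary antibodies and detected by ECL.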

Test [8] can be described thus: Binding affinity to 9:1 DMPG/DMPC giant vesicle at 6.05 uM by fluorescence emission spectra analysis. The conditions noted are these: in the assay text read “9:1 DMPC/DMPG” for “9:1 DMPG/DMPC”. A digest of the protocol:
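Intrinsic 1-methylindole emission of 6.05 μM compound in Tris/sucrose/KCl buffer pH 7.4 was recorded at 27°C while titrating with DMPC/DMPG giant vesicles (5–30 μL), with excitation at each compound's own wavelength. Vesicle light scattering was under 5% of the signal.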

In test [9] the target is T3, Ras guanyl-releasing protein 3 (Homo sapiens). In words: Activation of RasGRP3 in human Ramos cells assessed as ERK1/2 phosphorylation at 10000 nM after 30 mins by Western blot analysis. The class given is cell-based. A digest of the protocol:
as §1

The subject of test [10] is Lipid bilayer. The test is described as follows: Binding affinity to NBD-PE embedded 9:1 DMPC/DMPG giant vesicle at 6.05 uM by FRET analysis. A digest of the protocol:
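Giant vesicles containing NBD-PE (100:1 phospholipid:fluorophore) were mixed with 6.05 μM compound from DMSO stock in Tris/sucrose/KCl buffer pH 7.4. NBD-PE emission was recorded after excitation at 330–370 nm, the indole excitation range. Triton addition served as the disruption control.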

A word on the Ki: it is the dissociation constant of the complex between target and ligand, obtained from inhibition or displacement.

Protein kinase C delta type (Homo sapiens), sequence (Q05655 whole entry, looked up): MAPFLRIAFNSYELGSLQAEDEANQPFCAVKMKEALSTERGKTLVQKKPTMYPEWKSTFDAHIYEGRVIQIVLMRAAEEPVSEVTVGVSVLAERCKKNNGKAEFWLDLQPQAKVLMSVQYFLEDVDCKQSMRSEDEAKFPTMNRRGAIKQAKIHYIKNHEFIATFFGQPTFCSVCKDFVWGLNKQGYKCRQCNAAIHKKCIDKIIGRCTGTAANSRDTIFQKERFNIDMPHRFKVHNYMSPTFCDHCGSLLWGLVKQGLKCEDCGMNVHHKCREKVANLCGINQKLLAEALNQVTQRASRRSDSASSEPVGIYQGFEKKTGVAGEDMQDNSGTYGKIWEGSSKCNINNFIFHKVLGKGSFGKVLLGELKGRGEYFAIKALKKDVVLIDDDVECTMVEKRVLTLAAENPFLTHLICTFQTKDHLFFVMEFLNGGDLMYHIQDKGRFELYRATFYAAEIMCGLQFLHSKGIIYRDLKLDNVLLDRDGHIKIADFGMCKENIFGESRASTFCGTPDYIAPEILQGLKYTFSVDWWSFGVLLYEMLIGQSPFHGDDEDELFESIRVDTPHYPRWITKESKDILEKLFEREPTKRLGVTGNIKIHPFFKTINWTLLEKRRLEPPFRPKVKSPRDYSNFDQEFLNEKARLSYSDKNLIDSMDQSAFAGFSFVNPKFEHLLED

In the case of `CCCC(CCC)C(=O)OCC1(CO)C/C(=C\c2cccc3c2ccn3C)C(=O)O1` (centres undefined), the inhibitory constant (Ki) in [1] amounted to 1.63 nM. The result in [2], in test [3], in test [4], in test [5], in test [6] and in test [7] was Active. Also, the outcome in test [8] and in test [9] was Active.

`CCCC(CCC)C(=O)OCC1(CO)C/C(=C\c2ccc3ccn(C)c3c2)C(=O)O1` (centres undefined): the Ki in test [1] came out at 1.22 nM. Also, the outcome in test [2], in test [3], in test [4], in [5], in [6] and in [7] was Active. In addition, the outcome in test [8], in [10] and in test [9] was Active.

`CCCC(CCC)C(=O)OCC1(CO)C/C(=C\c2ccc3c(ccn3C)c2)C(=O)O1` (centres undefined): in [1], the Ki worked out at 0.34 nM. Also, the outcome in [2], in test [3], in test [4], in [5], in [6] and in test [7] was Active. Besides, the outcome in test [10] and in test [9] was Active. In addition, the outcome in test [8] was inactive.

Turning to `CCCC(CCC)C(=O)OCC1(CO)C/C(=C\c2cccc3ccn(C)c23)C(=O)O1` (centres undefined), the inhibition constant Ki in test [1] turned out to be 1.12 nM. Besides, the outcome in test [2], in test [3], in [4], in [5], in test [6] and in [7] was Active. The outcome in [10] and in test [9] was Active. In addition, in [8], the outcome was inactive.

Turning to `CCCC(CCC)C(=O)OCC1(CO)C/C(=C\c2cn(C)c3ccccc23)C(=O)O1` (centres undefined), the Ki in test [1] stood at 0.33 nM. In addition, the result in test [2], in [3], in [4], in [5], in test [6] and in test [7] was Active. In addition, in test [9], the outcome was Active. Further, the result in [8] and in test [10] was inactive.
